High-throughput results as filed in PubChem BioAssay.
RAM network inh – inhibitors of the yeast RAM network, primary screen, dse1pr::URA3 reporter, 5-FOA selection; hit rate 1.8% among 190,000; S. cerevisiae dse1pr::URA3 reporter, 5-FOA growth OD615, 2 d; analog-sensitive cbk1-as2 kinase mutant strain; inhibition, % at 50 µM; AID 868, 2007;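 active means inhibition above a set limit, 3 SD over mean compound inhibition, cut at about 8.4% in these data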;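 further: 0% = DMSO-only wells with no growth and 100% = 10 µM 1-NA-PP1 full growth; inhibition rescues growth on 5-FOA so higher OD means more RAM inhibition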
Yeast growth inh – growth inhibitors of yeast BB579 in restrictive medium, primary screen, yeast lifespan-shortening project, S. cerevisiae | OD615, 48 h | inhibition, % at 10 µM | hit rate 0.51% among 140,000 | AID 804, 2007;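 active means inhibition above a set limit, 3 SD over the mean compound inhibition, cut at about 44% in these data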
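System: DeaD yeast strain BB579; buffer or medium: CSMM-D dextrose restrictive medium; technique: OD at 615 nm; schedule: 4 h cell preincubation, 48 h compound exposure, 30 °C humidified; doses: single 10 µM dose; controls: amphotericin B 10 µg/mL, positive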
Yeast lifespan up – compounds extending yeast replicative lifespan, primary screen, S. cerevisiae, OD615. S. cerevisiae growth with nicotinamide; deaD strain in restrictive glucose medium. inhibition of the nicotinamide effect, % at 10 µM. hit rate 0.68% among 130,000;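 active means inhibition above a set limit, placed 3 SD over the median of all compounds, cut at about 26% in these data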;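 further: 0% = nicotinamide-treated wells and 100% = cells grown without nicotinamide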
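assay system = DeaD-strain S. cerevisiae | buffer or medium = restrictive glucose medium | reagent = 1.5 mM nicotinamide | compound = 10 µM single point, 0.25% DMSO | incubation = 48 h compound exposure at 30 °C, humidified | signal = OD615 measurement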
WT yeast gro inh – growth inhibition of WT strain, primary screen, mitochondrial fusion inhibitor project, WT and mutant strains, chemical genetic; AID 1362, 2008; mitochondrial fusion phenotypic screen; hit rate 2.1% among 190,000; inhibition, % at 10 µM; in the data active means inhibition above about 58%; tested in S. cerevisiae
KCC2 mod – KCC2 cotransporter modulators, thallium flux, primary screen, cell-based, HEK293 KCC2, FluoZin-2 fluorescence, MLSMR; KCC2 cells, thallium flux FluoZin-2 fluorescence; hit rate 2.2% among 190,000; AID 1456, 2008; Solute carrier family 12 member 5 (Homo sapiens), Q9H2X9; B-score of Tl+ flux slope (higher = more flux/activation; lower = inhibition) at 10 µM;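 active means thallium flux slope and its plate-corrected score both differing from the plate sample mean at a set confidence after two filtering rounds, in either direction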;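 further: slope of fluorescence scaled to starting intensity during 10 to 20 s after thallium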
Target sequence (Q9H2X9 whole entry, looked up): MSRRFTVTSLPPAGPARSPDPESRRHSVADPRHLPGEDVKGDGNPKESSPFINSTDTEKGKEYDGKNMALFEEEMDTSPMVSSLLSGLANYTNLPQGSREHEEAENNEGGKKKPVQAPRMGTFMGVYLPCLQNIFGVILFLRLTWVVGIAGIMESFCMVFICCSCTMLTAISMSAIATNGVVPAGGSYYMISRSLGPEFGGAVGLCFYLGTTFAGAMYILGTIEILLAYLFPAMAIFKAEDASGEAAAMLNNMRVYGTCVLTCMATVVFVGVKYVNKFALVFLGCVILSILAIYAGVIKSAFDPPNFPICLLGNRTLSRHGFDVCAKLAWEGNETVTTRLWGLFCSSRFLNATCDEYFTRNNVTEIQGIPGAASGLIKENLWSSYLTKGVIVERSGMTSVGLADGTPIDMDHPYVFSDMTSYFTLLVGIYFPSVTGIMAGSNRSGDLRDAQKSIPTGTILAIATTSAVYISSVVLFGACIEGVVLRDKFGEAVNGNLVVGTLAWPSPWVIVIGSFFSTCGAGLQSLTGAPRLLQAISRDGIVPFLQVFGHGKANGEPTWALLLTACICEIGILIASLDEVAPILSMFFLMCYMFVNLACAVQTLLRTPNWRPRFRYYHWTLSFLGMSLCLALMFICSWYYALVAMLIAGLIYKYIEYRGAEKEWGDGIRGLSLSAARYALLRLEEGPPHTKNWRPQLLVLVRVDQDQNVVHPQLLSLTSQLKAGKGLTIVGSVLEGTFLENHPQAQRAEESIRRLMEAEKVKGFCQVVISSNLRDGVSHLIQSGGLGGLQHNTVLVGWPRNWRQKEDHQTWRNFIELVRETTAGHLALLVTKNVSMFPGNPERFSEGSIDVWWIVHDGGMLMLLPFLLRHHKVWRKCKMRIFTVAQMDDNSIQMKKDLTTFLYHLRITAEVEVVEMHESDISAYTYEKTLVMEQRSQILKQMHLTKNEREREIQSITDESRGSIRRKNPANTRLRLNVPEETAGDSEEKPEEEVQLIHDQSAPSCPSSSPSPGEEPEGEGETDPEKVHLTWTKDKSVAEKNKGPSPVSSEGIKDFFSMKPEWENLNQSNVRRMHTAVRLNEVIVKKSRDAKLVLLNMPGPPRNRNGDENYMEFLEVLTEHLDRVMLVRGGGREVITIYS
* marks the source's active call; other numbers are inactive results. Most compounds without a hit are left out; they make up all but 5.5% or so of the library.

`N#Cc1c(N)c(C(=O)c2ccccc2)n2c1CCCC2` gave RAM network inh 0, Yeast growth inh -14, Yeast lifespan up -13 and WT yeast gro inh -8.
`COCCCn1c(=O)c2ccccc2c2ccccc2c1=O` gave RAM network inh 2, Yeast growth inh -31, Yeast lifespan up -20 and WT yeast gro inh 5.
CCOC(=O)CNS(=O)(=O)c1cc(-c2nn(C)c(=O)c3ccccc23)ccc1C was read as RAM network inh 1, Yeast growth inh -47, Yeast lifespan up -24, WT yeast gro inh 70* and KCC2 mod -0.081.
For CC(C)C(O)(C(=O)NNc1ccccc1)C(C)C the results were KCC2 mod -0.69.
Screening Clc1ccc(OCCOCCN2CCc3ccccc3C2)c(Cl)c1 returned RAM network inh -1, Yeast growth inh 21, Yeast lifespan up -6, WT yeast gro inh 70* and KCC2 mod -0.38.
Cc1ccc(SCCCCN2CCNCC2)cc1 was read as RAM network inh -1, Yeast growth inh 2, Yeast lifespan up -1, WT yeast gro inh 0 and KCC2 mod -0.034.
For O=C(Oc1ccc2ccccc2c1Br)N1CCCCCC1 the results were RAM network inh 1, Yeast growth inh -52, Yeast lifespan up -15, WT yeast gro inh 71* and KCC2 mod -1.1.
For CCCCNC(=O)C1=C(N)C(C(=O)Nc2ccc(C)c(S(=O)(=O)N3CCCCC3)c2)SC1=Nc1ccc(C)cc1C (configuration not stated) the results were RAM network inh 2, Yeast growth inh -34, Yeast lifespan up -7, WT yeast gro inh 60* and KCC2 mod -0.0041.
Cc1cc(C)c2oc(C(=O)Nc3ccc(S(=O)(=O)N4CCCC(C)C4)cc3)cc(=O)c2c1 (configuration not stated) was read as RAM network inh 9.2*, Yeast growth inh -27, Yeast lifespan up -6, WT yeast gro inh 9 and KCC2 mod 0.23.
CC(C)Cn1c(-c2ccccc2F)n[nH]c1=S was read as RAM network inh 2, Yeast growth inh -49, Yeast lifespan up -18, WT yeast gro inh -2 and KCC2 mod 1.7.
CC(=O)Nc1sc2c(c1CN1CCN(c3ccc(F)cc3)CC1)CCCC2 was read as RAM network inh 3, Yeast growth inh -37, Yeast lifespan up -3, WT yeast gro inh 22 and KCC2 mod -1.3.
Screening O=C(O)C[C@@H]1C(=O)O[C@@H]2C(COC(=O)c3cc(O)c(O)c(O)c3)O[C@@H](OC(=O)c3cc(O)c(O)c(O)c3)[C@@H](OC(=O)c3cc(O)c(O)c4c3[C@H]1[C@H](O)C(=O)O4)[C@H]2OC(=O)c1cc(O)c(O)c(O)c1 (some centres not stated) returned KCC2 mod -1.1.
Screening COc1cccc(OCCNC(=O)c2ccccc2Sc2ccccc2C#N)c1 returned RAM network inh 4, Yeast growth inh -4, Yeast lifespan up -1, WT yeast gro inh -19 and KCC2 mod 0.039.
`O=C(Nc1ccc(O)cc1)/C(=C\c1ccncc1)NC(=O)c1ccccc1` gave RAM network inh 1, WT yeast gro inh -15 and KCC2 mod -0.6.
CC1CCc2c(sc3nc(CN4CCOCC4)nc(N4CCc5ccccc5C4)c23)C1 (configuration not stated) was read as RAM network inh 1, Yeast growth inh -41, Yeast lifespan up 4, WT yeast gro inh 23 and KCC2 mod 0.35.
CCOC(=O)c1cnc(-n2nc(C)cc2C)nc1N(CC)CC was read as RAM network inh 0, Yeast growth inh -70, Yeast lifespan up -5, WT yeast gro inh 70* and KCC2 mod -0.27.
Screening CCOC(=O)CC(=O)N/N=C/c1c(N)n(C)c(=O)n(C)c1=O returned RAM network inh 3, WT yeast gro inh 10 and KCC2 mod 0.17.
Clc1ccc(CN(Cc2ccc(Cl)cc2)c2nn[nH]n2)cc1 was read as RAM network inh 3, WT yeast gro inh -15 and KCC2 mod -5.9*.
CCCCCCCc1nc2c(=O)[nH]c3ccccc3c2o1 was read as KCC2 mod -0.57.
CCCn1c(=O)c(C(=O)OCC)c(O)c2cc(Br)ccc21 was read as RAM network inh 9.8*, WT yeast gro inh -9 and KCC2 mod -1.3.
For O=C(Cn1nnc2ccccc21)OCC(=O)c1ccccc1 the results were RAM network inh -1, Yeast growth inh -31, WT yeast gro inh -9 and KCC2 mod 3.2*.
For O=[N+]([O-])c1ccc(CN2C=NS(=O)(=O)c3ccccc32)cc1 the results were RAM network inh 1, WT yeast gro inh 11 and KCC2 mod -0.46.
Screening NNc1cc(C(=O)O)ccc1Cl returned KCC2 mod 1.2.
For O=C(NC(=S)Nc1cccc(Cl)c1N1CCCCC1)c1cccs1 the results were RAM network inh 9.4*, Yeast growth inh -21, Yeast lifespan up 3, WT yeast gro inh 44 and KCC2 mod 1.9.
For COc1ccc([N+](=O)[O-])cc1NC(=O)CC1SC(=Nc2cccc(C)c2C)N(/N=C/c2cccc(OC)c2OC)C1=O (configuration not stated) the results were RAM network inh 10*, WT yeast gro inh -4 and KCC2 mod 0.56.
For O=C(N1CCOCC1)n1cnc2ccccc21 the results were RAM network inh 0, Yeast growth inh -38, WT yeast gro inh -15 and KCC2 mod -0.29.
For CC1=CN2C(=N)/C(=C/c3ccc([N+](=O)[O-])o3)C(=O)N=C2S1 the results were RAM network inh 4, Yeast growth inh 20, Yeast lifespan up 33*, WT yeast gro inh 86* and KCC2 mod 0.43.
`COc1cc(/C=C2\SC(=S)N(Nc3ccccc3)C2=O)ccc1O` gave RAM network inh 1, Yeast growth inh -16, Yeast lifespan up -5, WT yeast gro inh 86* and KCC2 mod 0.26.
O=C(NC(Cc1c[nH]c2ccccc12)C(=O)Nc1ccc(OC(F)(F)F)cc1)c1cccs1 (configuration not stated) was read as RAM network inh 7, Yeast growth inh 4, Yeast lifespan up 10, WT yeast gro inh 88* and KCC2 mod 0.44.
Screening COc1cccc(/C=C2\N=C(SC)SC2=O)c1OC returned RAM network inh 9.6*, Yeast growth inh -40, Yeast lifespan up -2, WT yeast gro inh 9 and KCC2 mod -0.14.
For COc1ccc(C2C3=C(CC(C)(C)CC3=O)Nc3c2c(=O)[nH]c(=O)n3Cc2ccccc2)cc1 (configuration not stated) the results were RAM network inh 9.5*, Yeast growth inh -12, Yeast lifespan up 3, WT yeast gro inh 1 and KCC2 mod -1.6.
`Cc1nc(CCNC(=O)c2cccs2)cs1` gave RAM network inh 0, Yeast growth inh -41, WT yeast gro inh -1 and KCC2 mod 0.42.
For Cc1ccc[n+](CC(=O)Nc2nc3ccccc3s2)c1 the results were RAM network inh 0 and WT yeast gro inh -8.
For C=C(C)C1CC=C(C)/C(=N/NC(=S)Nc2ccccc2)C1 (configuration not stated) the results were RAM network inh 6, Yeast growth inh 5, Yeast lifespan up -1, WT yeast gro inh 53 and KCC2 mod 6.5*.
